Data: ChEMBL document CHEMBL1156979, “The impact of polyether chain length on the iron clearing efficiency and physiochemical properties of desferrithiocin analogues” (J Med Chem, 2010)
Calls of active or inactive are those of the source. The calls are words filed in the database; no cut-off is given here.

Tests used:
[1] = test system: Rattus norvegicus; experiment: Iron-clearing efficiency in non-iron-overloaded and bile duct-cannulated Sprague-Dawley rat at 300 umol/kg, po after 24 hrs relative to control; type: functional
In short: (§1)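 Non-iron-overloaded male Sprague-Dawley rats (400–450 g), bile duct-cannulated, given a single oral dose of 300 μmol/kg, either by gavage as monosodium salt or in capsules. Bile was collected at 3 h intervals for up to 48 h and urine every 24 h. Iron was measured by flame absorption spectroscopy. ICE = 24-h iron excretion of treated rats minus controls, divided by theoretical output (2:1 ligand:iron); percent. Mean ± SEM; one-tailed t-test.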

[2] = test system: Rattus norvegicus; experiment: Iron-clearing efficiency in non-iron-overloaded and bile duct-cannulated Sprague-Dawley rat assessed as time required to maximum bile iron excretion at 300 umol/kg, po; type: functional; in short: as §1
[3] = test system: Sapajus apella; experiment: Iron-clearing efficiency in iron-overloaded Cebus apella assessed as feces iron excretion at 75 umol/kg, po measured daily once for 5 days by lame absorption spectroscopy relative to control; type: functional
[4] = test system: Rattus norvegicus; experiment: Iron-clearing efficiency in non-iron-overloaded and bile duct-cannulated Sprague-Dawley rat assessed as urine iron excretion at 300 umol/kg, po after 24 hrs relative to control; type: functional
[5] = test system: Sapajus apella; experiment: Iron-clearing efficiency in iron-overloaded Cebus apella assessed as urine iron excretion at 75 umol/kg, po measured daily once for 5 days by lame absorption spectroscopy relative to control; type: functional
[6] = test system: Rattus norvegicus; experiment: Iron-clearing efficiency in non-iron-overloaded and bile duct-cannulated Sprague-Dawley rat assessed as bile iron excretion at 300 umol/kg, po up to 24 hrs; type: functional, organism-based; in short: as §1
[7] = test system: Sapajus apella; experiment: Iron-clearing efficiency in iron-overloaded Cebus apella at 75 umol/kg, po measured daily once for 2 days by flame absorption spectroscopy relative to control; type: functional
In short: (§2)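 Iron-overloaded Cebus apella (3.5–4 kg; iv iron dextran to about 500 mg Fe/kg, ≥60 days before use) dosed orally at 75 μmol/kg, by gavage as monosodium salt (1 equiv NaOH in distilled water) or in capsules. Feces and urine collected every 24 h from 4 days pre-drug to 5 days post-drug; iron by flame absorption spectroscopy. ICE = 2-day post-drug iron minus 4-day baseline average, divided by theoretical output (2:1 ligand:iron); percent. Performance ratio = mean primate ICE/rodent ICE.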

[8] = test system: Rattus norvegicus; experiment: Iron-clearing efficiency in non-iron-overloaded and bile duct-cannulated Sprague-Dawley rat assessed as bile iron excretion at 300 umol/kg, po after 24 hrs relative to control; type: functional; in short: as §1
[9] = Ratio of iron-clearing efficiency in iron-overloaded Cebus apella at 75 umol/kg, po to iron-clearing efficiency in non-iron-overloaded and bile duct-cannulated Sprague-Dawley rat at 300 umol/kg, po; type: functional, organism-based; in short: as §2
[10] = test system: Rattus norvegicus; experiment: Iron-clearing efficiency in non-iron-overloaded and bile duct-cannulated Sprague-Dawley rat assessed as complete bile iron excretion at 300 umol/kg, po; type: functional; in short: as §1
[11] = test system: Sapajus apella; experiment: Iron-clearing efficiency in iron-overloaded Cebus apella at 150 umol/kg, po measured daily once for 2 days by flame absorption spectroscopy relative to control; type: functional
[12] = test system: Sapajus apella; experiment: Iron-clearing efficiency in iron-overloaded Cebus apella assessed as feces iron excretion at 150 umol/kg, po measured daily once for 5 days by lame absorption spectroscopy relative to control; type: functional
[13] = test system: Sapajus apella; experiment: Iron-clearing efficiency in iron-overloaded Cebus apella assessed as urine iron excretion at 150 umol/kg, po measured daily once for 5 days by lame absorption spectroscopy relative to control; type: functional
[14] = test system: Rattus norvegicus; experiment: Iron-clearing efficiency in non-iron-overloaded and bile duct-cannulated Sprague-Dawley rat assessed as reduction of liver iron content at 384 umol/kg, po qd for 10 days administered as monosodium salt relative to control; type: functional; design: scale not given: the % may be the effect or the level left
[15] = test system: Rattus norvegicus; experiment: Iron-clearing efficiency in non-iron-overloaded and bile duct-cannulated Sprague-Dawley rat assessed as bile iron excretion at 300 umol/kg, po after 48 hrs relative to control; type: functional
In short: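 Male Sprague-Dawley rats (400–450 g), non-iron-overloaded and bile duct-cannulated, were dosed orally at 300 μmol/kg, either by gavage as the monosodium salt (1 equiv NaOH added to the free acid in distilled water) or in capsules. Bile was collected at 3 h intervals for up to 48 h and urine at 24 h intervals. Iron efficiency was calculated as treated minus control iron excretion, divided by the theoretical output for a 2:1 ligand:iron complex, expressed as %; values are mean ± SEM.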

[16] = test system: Rattus norvegicus; experiment: Iron-clearing efficiency in non-iron-overloaded and bile duct-cannulated Sprague-Dawley rat assessed as urine iron excretion at 300 umol/kg, po after 48 hrs relative to control; type: functional
[17] = test system: Rattus norvegicus; experiment: Iron-clearing efficiency in non-iron-overloaded and bile duct-cannulated Sprague-Dawley rat assessed as reduction of renal iron content at 384 umol/kg, po qd for 10 days administered as gelatin capsules relative to control; type: functional; design: scale not given: the % may be the effect or the level left
[18] = test system: Rattus norvegicus; experiment: Toxicity in Sprague-Dawley rat assessed as histopathological examination at 384 umol/kg, po qd for 10 days measured after 24 hrs last post dose; type: organism-based; details: in vivo
In short: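 Male Sprague-Dawley rats (300–350 g), fasted overnight, were dosed orally once daily for 10 d. Dosing was 384 μmol/kg/d (capsules or by gavage as monosodium salt) or 192 μmol/kg/d (capsules). Age-matched untreated controls. Rats were euthanized 24 h after the last dose (day 11), and extensive tissues were examined histopathologically.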

[19] = test system: Rattus norvegicus; experiment: Iron-clearing efficiency in non-iron-overloaded and bile duct-cannulated Sprague-Dawley rat assessed as reduction of cardiac iron content at 384 umol/kg, po qd for 10 days administered as gelatin capsules relative to control; type: functional, Heart; design: scale not given: the % may be the effect or the level left
[20] = test system: Rattus norvegicus; experiment: Iron-clearing efficiency in non-iron-overloaded and bile duct-cannulated Sprague-Dawley rat at 300 umol/kg, po after 48 hrs relative to control; type: functional; in short: as §1
[21] = test system: Rattus norvegicus; experiment: Toxicity in Sprague-Dawley rat assessed as histopathological examination at 384 umol/kg, po qd for 10 days; details: in vivo, 240 h
[22] = test system: Rattus norvegicus; experiment: Iron-clearing efficiency in non-iron-overloaded and bile duct-cannulated Sprague-Dawley rat assessed as reduction of liver iron content at 384 umol/kg, po qd for 10 days administered as gelatin capsules relative to control; type: functional; design: scale not given: the % may be the effect or the level left
[23] = test system: Rattus norvegicus; experiment: Iron-clearing efficiency in non-iron-overloaded and bile duct-cannulated Sprague-Dawley rat assessed as reduction of renal iron content at 384 umol/kg, po qd for 10 days administered as monosodium salt relative to control; type: functional; design: scale not given: the % may be the effect or the level left
[24] = test system: Rattus norvegicus; experiment: Iron-clearing efficiency in non-iron-overloaded and bile duct-cannulated Sprague-Dawley rat assessed as reduction of cardiac iron content at 384 umol/kg, po qd for 10 days administered as monosodium salt relative to control; type: functional, Heart; design: scale not given: the % may be the effect or the level left
[25] = test system: Rattus norvegicus; experiment: Iron-clearing efficiency in non-iron-overloaded and bile duct-cannulated Sprague-Dawley rat assessed as bile iron excretion at 150 umol/kg, po after 24 hrs relative to control; type: functional
[26] = test system: Rattus norvegicus; experiment: Iron-clearing efficiency in non-iron-overloaded and bile duct-cannulated Sprague-Dawley rat at 150 umol/kg, po after 24 hrs relative to control; type: functional
[27] = test system: Rattus norvegicus; experiment: Iron-clearing efficiency in non-iron-overloaded and bile duct-cannulated Sprague-Dawley rat assessed as urine iron excretion at 150 umol/kg, po after 24 hrs relative to control; type: functional
[28] = Ratio of iron-clearing efficiency in iron-overloaded Cebus apella to iron-clearing efficiency in non-iron-overloaded Sprague-Dawley rat at 150 umol/kg, po; type: functional
[29] = Octanol-water partition coefficient, log P in Tris buffer at pH 7.4 by shake flask method; type: physicochemical
In short: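 Octanol/water partition was measured at pH 7.4 (Tris buffer) by the shake-flask direct method. The fraction of drug in octanol is expressed as log P_app.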

[30] = test system: Rattus norvegicus; experiment: Iron-clearing efficiency in non-iron-overloaded and bile duct-cannulated Sprague-Dawley rat assessed as reduction of liver iron stores at 384 umol/kg, po qd for 10 days
[31] = test system: Rattus norvegicus; experiment: Iron-clearing efficiency in non-iron-overloaded and bile duct-cannulated Sprague-Dawley rat assessed as reduction of pancreatic iron content at 384 umol/kg, po qd for 10 days administered as monosodium salt; type: functional, organism-based
In short: (§3)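 Male Sprague-Dawley rats (300–350 g) were fasted overnight and dosed orally once daily for 10 d. Dosing was 384 μmol/kg/d in gelatin capsules (n = 5) or by gavage as monosodium salt (n = 10), or 192 (n = 6) or 384 μmol/kg/d (n = 5) in capsules. Rats were fed ~3 h post-dose. Age-matched untreated controls (n = 12). Kidney, liver, heart and pancreas were taken on day 11, wet-ashed (120 °C, then H2O2), and iron was measured by flame absorption spectroscopy.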

[32] = test system: Sapajus apella; experiment: Iron-clearing efficiency in iron-overloaded Cebus apella assessed as reduction of liver iron stores at 384 umol/kg, po qd for 28 days; type: functional, organism-based
[33] = Ratio of iron-clearing efficiency in iron-overloaded Cebus apella at 75 umol/kg, po to iron-clearing efficiency in non-iron-overloaded and bile duct-cannulated Sprague-Dawley rat at 300 umol/kg, po after 48 hrs; type: functional, organism-based; in short: as §2
[34] = test system: Rattus norvegicus; experiment: Iron-clearing efficiency in non-iron-overloaded and bile duct-cannulated Sprague-Dawley rat assessed as bile iron excretion at 300 umol/kg, po up to 48 hrs; type: functional, organism-based; in short: as §1
[35] = test system: Rattus norvegicus; experiment: Iron-clearing efficiency in non-iron-overloaded and bile duct-cannulated Sprague-Dawley rat assessed as time required to maximum bile iron excretion at 300 umol/kg, po after 12 to 15 hrs; type: functional, organism-based; in short: as §1
[36] = test system: Rattus norvegicus; experiment: Iron-clearing efficiency in non-iron-overloaded and bile duct-cannulated Sprague-Dawley rat assessed as reduction of pancreatic iron content at 384 umol/kg, po qd for 10 days administered as gelatin capsules; type: functional, organism-based; in short: as §3
[37] = test system: Rattus norvegicus; experiment: Iron-clearing efficiency in non-iron-overloaded and bile duct-cannulated Sprague-Dawley rat assessed as bile iron excretion at 300 umol/kg, po up to 12 hrs; type: functional, organism-based; in short: as §1

Compound: COCCOCCOCCOCCOc1ccc(C2=N[C@@](C)(C(=O)[O-])CS2)c(O)c1.[Na+]
- Activity [1]: 12%
- Time [2]: 6 h
- Activity [3]: 52%
- Activity [4]: 1%
- Activity [5]: 48%
- Activity [6]: Active
- Activity [7]: 9.8%
- Activity [8]: 99%
- Ratio [9]: 0.8

Compound: C[C@]1(C(=O)[O-])CSC(c2ccc(O)cc2O)=N1.[Na+] [DEFERITRIN SODIUM]
- Time [10]: 9 h
- Activity [11]: 16.8%
- Activity [12]: 88%
- Activity [13]: 12%
- Time [2]: 3 h

Compound: COCCOCCOc1ccc(C2=N[C@@](C)(C(=O)O)CS2)c(O)c1 [SP-420]
- Activity [14]: >35%
- Activity [15]: 97%
- Activity [16]: 3%
- Activity [17]: 7.4%
- Activity [18]: Non-toxic
- Activity [19]: 6.9%
- Activity [20]: 26.7%
- Activity [21]: Toxic
- Activity [22]: >35%
- Activity [23]: 24.8%
- Activity [24]: 9.9%

Compound: COCCOCCOc1ccc(C2=N[C@@](C)(C(=O)[O-])CS2)c(O)c1.[Na+]
- Activity [3]: 83%
- Activity [5]: 7%
- Activity [7]: 26.3%

Compound: C[C@]1(C(=O)O)CSC(c2ncccc2O)=N1 [DESFERRITHIOCIN]
- Activity [11]: 16.1%
- Activity [25]: 93%
- Activity [12]: 78%
- Activity [13]: 22%
- Activity [26]: 5.5%
- Activity [27]: 7%
- Ratio [28]: 2.9
- logD [29]: -1.77

Compound: COCCOCCOc1ccc(C2=N[C@@](C)(C(=O)O)CS2)c(O)c1
- Activity [30]: Active
- Activity [31]: Active
- Activity [32]: Active
- Ratio [33]: 1
- Activity [34]: Active
- Activity [35]: inactive
- Activity [36]: inactive

Compound: COCCOCCOCCOc1ccc(C2=N[C@@](C)(C(=O)O)CS2)c(O)c1
- Activity [11]: 25.4%
- Activity [12]: 96%
- Activity [13]: 4%
- Activity [37]: Active
- Time [2]: 3 h

Compound: COc1ccc(C2=N[C@@](C)(C(=O)[O-])CS2)c(O)c1.[Na+]
- Activity [11]: 24.4%
- Activity [12]: 91%
- Activity [13]: 9%
